Apaf1 inhib – inhibitors of human Apaf-1 apoptosome, primary screen, biochemical, DEVD-Rh110 fluorescence, uHTS | Apoptotic protease-activating factor 1 (Homo sapiens), O14727 | reconstituted apoptosome caspase-3 activity | inhibition, % at 20 µM | 330,000 compounds, 0.71% hits; active = inhibition of at least 40% at 20 µM
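System: Apoptosome proteins | Medium: Hepes pH 7.5 with detergent and BSA | Also added: Cytochrome c trigger plus (Z-DEVD)2-Rh110 caspase-3 substrate | Incubation: 30 min compound preincubation, 50 min activation, room temperature | Detection: Rhodamine 110 fluorescence at Ex 480/Em 540 nm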
UBC13 inh – UBC13 polyubiquitin chain formation inhibitors, primary screen, biochemical, TR-FRET, uHTS. 330,000 compounds, 0.47% hits. Ubiquitin-conjugating enzyme E2 N (Homo sapiens), P61088. inhibition, % at 20 µM; in the data active = inhibition above about 45%, passing the limit was not always enough; inconclusive = no clear call, values can overlap the other calls
Target sequence (P61088 whole entry, looked up): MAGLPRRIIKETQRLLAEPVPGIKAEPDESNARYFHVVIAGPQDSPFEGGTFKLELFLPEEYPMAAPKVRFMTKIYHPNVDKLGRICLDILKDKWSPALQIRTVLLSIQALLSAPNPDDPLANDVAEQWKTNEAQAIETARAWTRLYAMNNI
MEKK2wt PB1 HTS – modulators of MEK5 binding to wildtype MEKK2, primary screen, biochemical, multiplex bead flow cytometry, Alexa488-MEK5 | Mitogen-activated protein kinase kinase kinase 2 (Homo sapiens), Q9Y2U5 | Alexa488-MEK5 binding to MEKK2 WT; actives lie on both sides | binding response (% of control), % at 10 µM | 290,000 compounds, 1.1% hits; in the data active = binding response below about 67% or above about 130%; inconclusive = no clear call, values can overlap the other calls; inactive = in between
MEKK2 mut-MEK5 – MEK5 binding signal on mutant MEKK2 PB1, primary screen, biochemical, multiplex bead flow cytometry, Alexa488-MEK5; Alexa488-MEK5 binding to MEKK2 mutant; percent response, % at 10 µM; 290,000 compounds, 0.35% hits; AID 1530, 2009; in the data active = percent response above about 24%, passing the limit was not always enough
MEKK3 PB1 HTS – modulators of MEKK3-MEK5 PB1 binding, primary screen, biochemical, wildtype MEKK3, multiplex bead flow cytometry, Alexa488-MEK5. AID 1529, 2009. bead-based flow cytometry, Alexa488-MEK5 binding to MEKK3; actives lie on both sides; 0 = blocked by unlabeled MEK5, 100 = vehicle. 290,000 compounds, 1.4% hits. binding response (% of control), % at 10 µM. Mitogen-activated protein kinase kinase kinase 3 (Homo sapiens), Q99759;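 active = binding response more than 3 SD above or below the average of its plate-row segment, actives on both sides; inconclusive = wells at one plate position flagged as instrument error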;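 also: Alexa488 bead fluorescence after subtracting the streptavidin-only scavenger bead signal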
MEKK2wt confirm – modulators of MEK5 binding to wildtype MEKK2, confirmation, biochemical, single concentration, multiplex bead flow cytometry. AID 1892, 2009. 5,900 compounds, 2.4% hits. Alexa488-MEK5 binding to MEKK2 WT; actives lie on both sides. shares compounds with MEKK3 PB1 HTS. binding response (% of control), % at 10 µM; in the data active = binding response below about 16% or above about 210%; inactive = in between
MEKK2mut confirm – mutant MEKK2 PB1-MEK5 binding signal retest – biochemical, single concentration, multiplex bead flow cytometry, confirmation | shares compounds with MEKK3 PB1 HTS | Alexa488-MEK5 binding to MEKK2 mutant | percent response, % at 10 µM | 5,900 compounds, 2% hits | AID 1893, 2009; in the data active = percent response mostly above about 71%, no sharp cut-off; inactive = mostly below about 38%;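 also: higher means compound restores mutant binding toward wildtype level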
MEKK3 confirm – MEKK3 wild-type PB1 binding to MEK5, inhibitors, confirmation, biochemical, bead multiplex flow cytometry, single concentration, wildtype; Alexa488-MEK5 binding to MEKK3; stronger effect = lower value; 5,900 compounds, 1.8% hits; shares compounds with MEKK3 PB1 HTS; binding response (% of control), % at 10 µM;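 active = binding response below 72% of control, or above a set upper limit, though filed actives all read lower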
Large screens that a line does not name were inactive (follow-up assays come after a bar, where shown); [ ] = another dose, or the depositor's remark. Compounds with a hit are over-represented: about 2.9% of the library has one in this group of screens.

O=C(CNC(=O)c1ccc(S(=O)(=O)N2CCCC2)cc1)N/N=C/c1ccccc1Cl	MEKK3 PB1 HTS 73.0[inhibitor] | MEKK2wt confirm inactive | MEKK2mut confirm inactive | MEKK3 confirm inactive
C=CCn1cc(C(=O)N2CCN(C)CC2)c(=O)c2cc(S(=O)(=O)N(CC)CC)ccc21	none
Cc1[nH]c2ccccc2c1CN1CCC(Cc2ccccc2)CC1	MEKK2wt PB1 HTS 145 | MEKK2wt confirm inactive | MEKK2mut confirm inactive | MEKK3 confirm inactive
COc1cccc(Cn2c(=S)[nH]c3ccc(N4CCOCC4)cc3c2=O)c1	none
CCC(=O)NC(C)c1cc(Cl)c2cccnc2c1O (centres undefined)	none (no result: MEKK2wt PB1 HTS, MEKK2 mut-MEK5, MEKK3 PB1 HTS)
COc1ccc(S(=O)(=O)N(c2onc(C)c2Cl)S(=O)(=O)c2ccc(OC)c(OC)c2)cc1OC	MEKK3 PB1 HTS 131 | MEKK2wt confirm inactive | MEKK2mut confirm inactive | MEKK3 confirm inactive
CCN(CC)c1ccc(/C=C(\C#N)C(=O)c2ccc(Br)cc2)cc1	MEKK2wt PB1 HTS 148, MEKK2 mut-MEK5 153 (no result: Apaf1 inhib, UBC13 inh) | MEKK2wt confirm inactive | MEKK2mut confirm inactive | MEKK3 confirm inactive
OCCn1c(C(F)(F)F)nc2ccccc21	none
O=C(CN1CCOCC1)NNc1c2ccccc2nc2ccccc12	MEKK2wt PB1 HTS 37.0[inhibitor], MEKK3 PB1 HTS 40.0[inhibitor] | MEKK2wt confirm inactive | MEKK2mut confirm inactive | MEKK3 confirm inactive
CCOc1cc(/C=N/O)cc(Br)c1OCC	MEKK3 PB1 HTS 124.0 | MEKK2wt confirm inactive | MEKK2mut confirm inactive | MEKK3 confirm inactive
CN1CC=C2C(C#N)=C(N)C(C#N)(C#N)[C@H](c3cccc(Cl)c3)C2C1 (some centres undefined)	none
CCOc1ccc(Nc2cc(C)nc3c(C)cccc23)cc1	none
O=[N+]([O-])c1ccc(-c2nc(Nc3cccc(O)c3)c3ccccc3n2)cc1	MEKK2wt PB1 HTS 146 | MEKK2wt confirm inactive | MEKK2mut confirm inactive | MEKK3 confirm inactive
N#CCC(=O)N/N=C/c1cc(-c2ccccc2)n(-c2ccc(Cl)cc2)c1-c1ccccc1	none
O=C(NC1CCN(Cc2ccccc2)CC1)c1ccc(Cn2c(=S)[nH]c3ccc(N4CCOCC4)cc3c2=O)cc1	MEKK2wt PB1 HTS 154.0 | MEKK2wt confirm inactive | MEKK2mut confirm inactive | MEKK3 confirm inactive
COc1ccc(S(=O)(=O)N2CCN(c3nn(C)c(=O)n(C)c3=O)CC2)cc1	none (no result: MEKK2wt PB1 HTS, MEKK2 mut-MEK5, MEKK3 PB1 HTS)
Cc1nn2c(NCc3ccccn3)c3c(nc2c1-c1ccccc1)CCC3	none
COc1cc2ccccc2cc1C(=O)N1CCN(C(C)=O)CC1	none
Cc1cc(Cl)ccc1NC(=O)CCC(=O)O	MEKK3 PB1 HTS 135.0 | MEKK2wt confirm inactive | MEKK2mut confirm inactive | MEKK3 confirm inactive
CC(=O)c1cccc(N(C(=O)c2cnccn2)C(C(=O)NCc2ccccc2)c2ccco2)c1 (centres undefined)	MEKK3 PB1 HTS 124 | MEKK2wt confirm inactive | MEKK2mut confirm inactive | MEKK3 confirm inactive
CCOc1cccc2sc(N(CCN(C)C)C(=O)c3ccc(Br)s3)nc12	none
CCOC(=O)C1=C(CN2CCOCC2)NC(=O)NC1c1cc(C)ccc1C (centres undefined)	none
